According to ChEMBL document CHEMBL4513216, “Probing the Open Global Health Chemical Diversity Library for Multistage-Active Starting Points for Next-Generation Antimalarials” (ACS Infect Dis, 2020):

Assay: Toxicity liver stage against HepG2, at 10uM
Assay type: cell-based
Set-up: test concentration 10 uM, cell line HepG2-A16-CD81EGFP
Conditions: human, HepG2-A16-CD81EGFP cells; read-out: INHIBITION
How it was run: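 Uninfected HepG2-A16-CD81EGFP cells, 3 × 10^3 per well, 1536-well, plated on prespotted compound at 10 μM final, parasite-free screening media added to match infected plates; puromycin 10 μM positive, DMSO 0.5% negative; run in parallel with 48 h PbLuc assay at 37 °C, 5% CO2; viability by CellTiter-Glo luminescence, normalized to controls.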
`CCC1(C)Cc2ccccc2-c2nc(NCCO)nc(O)c21` (configuration not stated) showed a cytotoxicity at 10 µM of 4.1%.
`CC(C)(C)c1coc([C@@H]2COCCN2Cc2ncc[nH]2)n1` gave a cytotoxicity at 10 µM of 2.61%.
`Cc1cc(=O)[nH]c(-n2nc(-c3cccs3)cc2N)n1` showed a cytotoxicity at 10 µM of 4.57%.
Compound `Cc1noc(C)c1CN1CCOC2(CCCN(c3ccccn3)C2)C1` (configuration not stated) has a cytotoxicity at 10 µM of 11.6%.
Work on `O=C(NC1CC1)[C@H]1CC[C@@H]2[C@@H](CCN2Cc2ccsc2)O1` yielded a cytotoxicity at 10 µM of 1.42%.
With `Cn1nnc2c1C(COCC1CC1)CN(C(=O)Cc1cccs1)C2` (configuration not stated) the cytotoxicity at 10 µM was 3.88%.
Compound `CC(C)N(C)[C@@H]1CCN(C(=O)[C@H]2CCCO2)[C@H]1Cc1cnn(C)c1` has a cytotoxicity at 10 µM of 0.428%.
Compound `CN(Cc1cn2c(n1)CN(C(N)=O)CC2)Cc1ccco1` has a cytotoxicity at 10 µM of -5.67%.
In the case of `Cc1ccc(NC(=O)C(C)n2ccc(C(F)(F)F)n2)nc1` (configuration not stated), the cytotoxicity at 10 µM is reported as 9.6%.
With `CCn1cc(Cl)c(C(=O)Nc2ccc3c(c2)C(C)(C)C(=O)N3C)n1` the cytotoxicity at 10 µM was 9.21%.
For `Cc1cc(=O)n(CC(=O)NCC2CCCO2)c(-c2ccccc2)n1` (configuration not stated), the cytotoxicity at 10 µM was -14.6%.
Compound `COc1ccc(OCCc2nnc(NC(C)=O)s2)cc1` has a cytotoxicity at 10 µM of 0.0869%.
In the case of `CC(C)c1ccc(CC2(C)Cc3cc(CC(=O)O)ccc3O2)cc1` (configuration not stated), the cytotoxicity at 10 µM is reported as 6.65%.
For `COCC(=O)N1C[C@@H](c2cccc(F)c2)[C@H]2[C@H]1CCCCCN2C(C)=O`, the cytotoxicity at 10 µM was 4.22%.
Compound `COCc1ccc(C(=O)N2CCC(c3cc4ncc(C)nc4[nH]3)C2)cc1` (configuration not stated) has a cytotoxicity at 10 µM of -25.6%.
Work on `COc1ccccc1Oc1cncc(C2CCCN(CC(N)=O)C2)n1` (configuration not stated) yielded a cytotoxicity at 10 µM of -15.5%.
Work on `Cc1nccc(C2CCCCN2Cc2ccccc2)n1` (configuration not stated) yielded a cytotoxicity at 10 µM of -28.2%.
`Cc1noc(C)c1-c1cc(C2CCNCC2)ccn1` gave a cytotoxicity at 10 µM of -16.6%.
Compound `CCc1cc(C(=O)N2CCC(c3cc4ncccc4cn3)CC2)on1` has a cytotoxicity at 10 µM of -13%.
`Cc1ccccc1CNC(=O)c1ccccc1-n1cc(CN)cn1` showed a cytotoxicity at 10 µM of -21%.
With `Cc1cccnc1C(=O)N1C[C@@H]2CC[C@H](Oc3cccc(F)c3)[C@@H]2C1` the cytotoxicity at 10 µM was 0.297%.
Work on `CN1CCCC1c1ccnc(C(=O)N(C)C2CCCCC2)c1` (configuration not stated) yielded a cytotoxicity at 10 µM of -21.5%.
Work on `CN(C)C(=O)C1CN(Cc2ccsc2)CCN(S(C)(=O)=O)C1` (configuration not stated) yielded a cytotoxicity at 10 µM of 14.4%.
`Cn1cc(CN2CCCC(CCCc3ccccn3)(C(N)=O)C2)cn1` (configuration not stated) showed a cytotoxicity at 10 µM of -24.5%.
With `CNC(=O)C1(c2cnccn2)CCCN1C(=O)c1ccc(OC)cc1` (configuration not stated) the cytotoxicity at 10 µM was -12.9%.
In the case of `CC(C)N1CCCC(CNC(=O)Cc2csc(-c3cccnc3)n2)C1` (configuration not stated), the cytotoxicity at 10 µM is reported as -51.5%.
`Cc1ccc(C(=O)NC2CCN(C(C)C)C2)c(=O)[nH]1` (configuration not stated) gave a cytotoxicity at 10 µM of 5.26%.
`CCCN1CCC(NCc2cccc(CN3CCOC(C)C3)c2)CC1` (configuration not stated) gave a cytotoxicity at 10 µM of -13%.
For `CN(C)c1ncccc1NC(=O)COCC1CC1`, the cytotoxicity at 10 µM was -4.69%.
With `CCC(=O)N(c1ccc(C(=O)OC)cc1C)C(C)C` the cytotoxicity at 10 µM was 0.814%.
For `Cc1csc(C2(NCCC(=O)N3CCOCC3)CCCC2)n1`, the cytotoxicity at 10 µM was -11.4%.
For `CN1CCN(C2CCN(C(C(N)=O)c3ccccc3)CC2)C1=O` (configuration not stated), the cytotoxicity at 10 µM was -4.29%.
Work on `Cc1ccc(CNC(=O)N2CCN(C(C)c3cccnc3)CC2)cn1` (configuration not stated) yielded a cytotoxicity at 10 µM of -2.11%.
In the case of `COc1cc(CNC(=O)Nc2nnc(C(F)(F)F)s2)ccc1O`, the cytotoxicity at 10 µM is reported as -2.83%.
With `CCOC(=O)c1ccc(CNC(=O)c2ccncc2Cl)o1` the cytotoxicity at 10 µM was 6.93%.
`Cc1cc(C(=O)N(C)C(C)CC(C)C)on1` (configuration not stated) gave a cytotoxicity at 10 µM of -4.6%.
With `COC(=O)NCC(=O)NCC(C)(C)c1cccc(Br)c1` the cytotoxicity at 10 µM was -3.01%.
Work on `CC(NC(=O)C1=NN(C)C(=O)CC1)c1ccc(Cl)cc1` (configuration not stated) yielded a cytotoxicity at 10 µM of -20.7%.
Compound `CS(=O)(=O)NC1CCCN(C(=O)Nc2cccnc2N2CCCC2)C1` (configuration not stated) has a cytotoxicity at 10 µM of -131%.
In the case of `CC(C)c1nnc2n1CCN(C(=O)c1cn(-c3ccccc3)nn1)C2`, the cytotoxicity at 10 µM is reported as -144%.
For `N#Cc1ccc(N2CCC(NS(=O)(=O)c3cccs3)CC2)c(F)c1`, the cytotoxicity at 10 µM was 20.5%.
For `Cc1cc(C)n(CC2CCCCN2C(=O)c2ccc3[nH]nnc3c2)n1` (configuration not stated), the cytotoxicity at 10 µM was 2.52%.
`O=C(CCc1ccncc1)Nc1ccc(OCC2CCOCC2)cc1` showed a cytotoxicity at 10 µM of -2.98%.
`Cc1ccc(S(=O)(=O)NC(=O)C2(c3ccccc3)CCC2)c(C)c1` gave a cytotoxicity at 10 µM of 13.5%.
Work on `CCCN1CCC(Nc2nc(CC)ns2)CC1` yielded a cytotoxicity at 10 µM of -2.59%.
`CC(C)C(Sc1ccccc1)C(=O)N(C)Cc1nnc2n1CCC2` (configuration not stated) showed a cytotoxicity at 10 µM of -12.5%.
Compound `Cn1ncnc1NCc1ccc(Br)cc1` has a cytotoxicity at 10 µM of -11.9%.
`Cc1ncsc1C(=O)N1CCCC(c2noc(C(C)C)n2)C1` (configuration not stated) showed a cytotoxicity at 10 µM of -2.04%.
Work on `COCCN(Cc1ccc(F)cc1Cl)C(=O)c1ccncc1` yielded a cytotoxicity at 10 µM of -5.69%.
With `Cc1nccc(NCc2cc3n(n2)CCCN(C(=O)C2CCC2)C3)n1` the cytotoxicity at 10 µM was -128%.
For `Cc1ncsc1C(=O)N[C@@H](Cc1ccccc1)C(N)=O`, the cytotoxicity at 10 µM was -44.9%.
For `CC(=O)NCCNC(=O)CCn1c(C)cc2ccccc21`, the cytotoxicity at 10 µM was 6.26%.
For `COc1cccc(S(=O)(=O)N2C[C@@H](N(C)C)[C@H](C(C)C)C2)c1`, the cytotoxicity at 10 µM was -51.2%.
For `COCC1(NC(=O)C(c2ccc(F)cc2)N(C)C)CCCC1` (configuration not stated), the cytotoxicity at 10 µM was -44.9%.
In the case of `O=C(CCCc1ccc(Cl)cc1)N1CCC(c2nnc[nH]2)CC1`, the cytotoxicity at 10 µM is reported as 18.3%.
Compound `CC(C)N1CCC(N2CCCC(C(=O)NCC3(O)CCCCC3)C2)CC1` (configuration not stated) has a cytotoxicity at 10 µM of 2.59%.
Compound `CN(C)CCOc1cccc(CN2CCCC3(C2)CN(C)C(=O)O3)c1` (configuration not stated) has a cytotoxicity at 10 µM of -5.82%.
In the case of `c1nc(N2CCCC2)ncc1CN1CCCC(CN2CCCCC2)C1` (configuration not stated), the cytotoxicity at 10 µM is reported as -5.45%.
`CCCn1cc(C(=O)NC(C(=O)O)c2ccccc2C(F)(F)F)c(C)n1` (configuration not stated) gave a cytotoxicity at 10 µM of -50.2%.
In the case of `CCC(C(=O)NC(C)(C)C)n1ccc2ncccc2c1=O` (configuration not stated), the cytotoxicity at 10 µM is reported as 3.69%.
`Cc1cc(CN2CC3(CCN(C(=O)C4CC4)CC3)CC2C(=O)O)oc1C` (configuration not stated) gave a cytotoxicity at 10 µM of 1.1%.
`NC(=O)CN1CC2(CCC1=O)CCN(Cc1cc(F)ccc1Cl)CC2` gave a cytotoxicity at 10 µM of 18.6%.
`CC(C)N1CCC(Cc2cc(-c3cccc(C(=O)O)c3)ncn2)C1` (configuration not stated) gave a cytotoxicity at 10 µM of 3.01%.
In the case of `C[C@]1(O)CCN(Cc2cncs2)C[C@@H]1Oc1cccc(F)c1`, the cytotoxicity at 10 µM is reported as 6.06%.
Compound `CC(C)c1nc(C2CCCN2Cc2ccon2)no1` (configuration not stated) has a cytotoxicity at 10 µM of -3.5%.
Work on `Cc1cccc(C(=O)NCc2ccccc2)n1` yielded a cytotoxicity at 10 µM of -4.83%.
In the case of `CC(C)C(Sc1nnnn1C1CC1)C(=O)NCc1ccccc1` (configuration not stated), the cytotoxicity at 10 µM is reported as -3.46%.
Compound `Cc1oc(C(=O)O)cc1S(=O)(=O)Nc1cc(F)ccc1F` has a cytotoxicity at 10 µM of -7.66%.
Work on `Cc1ncc2c(n1)CN(Cc1nc(-c3ccsc3)no1)CC2` yielded a cytotoxicity at 10 µM of -1.33%.
`CC1CN(CC(=O)N2CCOCC2)CCN1Cc1nccn1C` (configuration not stated) showed a cytotoxicity at 10 µM of -15.6%.
`COCc1ccccc1CNCc1c(C(C)C)nn(C)c1N(C)C` gave a cytotoxicity at 10 µM of -7.83%.
Work on `O=C(c1cnc(-c2cccs2)s1)N1CCCC(n2ccnc2)C1` (configuration not stated) yielded a cytotoxicity at 10 µM of -12.8%.
In the case of `CCc1ccc(O)c(C(=O)NC2CCN(C(=O)OC)CC2)c1`, the cytotoxicity at 10 µM is reported as 1.89%.
`CC(Cn1ccnc1)NC(=O)C1(c2ccc(F)cc2)CC1` (configuration not stated) gave a cytotoxicity at 10 µM of -9.62%.
In the case of `CCc1nc(CN(C)C2CCN(CCS(C)(=O)=O)C2)no1` (configuration not stated), the cytotoxicity at 10 µM is reported as 4.45%.
Compound `COc1cc(C(=O)N2CCCS2(=O)=O)cc(Cl)c1OC` has a cytotoxicity at 10 µM of 2.31%.
Compound `CCc1nc(C2CCCN(C(=O)c3ccc4[nH]nnc4c3)C2)no1` (configuration not stated) has a cytotoxicity at 10 µM of 2.67%.
`OCC1CCC2(CC1)CN(Cc1ccccn1)Cc1ccccc1O2` (configuration not stated) showed a cytotoxicity at 10 µM of 5.35%.
With `Cc1nc(C2CCN(Cc3ncc[nH]3)CC2)no1` the cytotoxicity at 10 µM was -28%.
Work on `c1cc(CN2CCc3ncc(CN4CCCCC4)n3CC2)cs1` yielded a cytotoxicity at 10 µM of -5.21%.
For `CN(C)[C@@H]1CCN(C(=O)NC2CCCC2)[C@H]1Cc1cnn(C)c1`, the cytotoxicity at 10 µM was -0.336%.
For `NC(=O)NCC(=O)N1C[C@@H]2CC[C@H]1CN(C1Cc3ccccc3C1)C2`, the cytotoxicity at 10 µM was 15.3%.
